“And” between values parts separate entries of the source, which are not always exact repeats. Equal values may be shown once. Read-outs that look alike come from different tables or passages of the source.
Key:
[1] = system: LINE-1 methylation in MDS-L cells; experiment: LINE-1 methylation by bisulfite pyrosequencing in MDS-L cells; format: cell-based, human; details: 100 nmol/L; for LINE-1 methylation level: untreated 88.9%
[2] = system: LINE-1 methylation in SKM1 cells; experiment: LINE-1 methylation by bisulfite pyrosequencing in SKM1 cells; format: cell-based, human; details: 100 nmol/L, untreated 82.7%
[3] = Long-term administration safety in BALB/c mice; format: in vivo; details: for anemia (hematopoietic toxicity) / survival on long-term administration: high dose: DAC 2.5 mg/kg or OR21 7.5 mg/kg
Method in brief: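 Non-immunodeficient BALB/c mice received long-term dosing of the test compound at 7.5 (high) or 3.7 (low) mg/kg, or a reference hypomethylating agent at 2.5 or 1.25 mg/kg. Anemia and survival were monitored while dosing continued, through at least day 57.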

[4] = Stability of the base moiety in an aqueous environment; details: pH 6
HL60R cells = experiment: HL60R xenograft model; format: in vivo, mice
[5] = mice, Supplementary Table S4, cited from earlier work
HL60 cells = experiment: HL60 xenograft mouse model; format: in vivo, BALB/c Rag-2/JAK3 double-deficient (BRJ) mice; details: for LINE-1 methylation in bone marrow cells / hemoglobin levels: DAC 1.0 mg/kg or OR21 2.7 mg/kg twice weekly; for LINE-1 methylation in bone marrow cells: vehicle 83.7%; for hemoglobin levels: at the time of sacrifice, vehicle 17.5 g/dL; for human CD45-positive cells in PB: day 37, vehicle 2.96%; for CD11b-positive cells in PB: late treatment from day +28, days +35 to +40, vehicle 43.3%
[6] = Pharmacokinetics in cynomolgus monkeys; format: in vivo, cynomolgus monkey
[7] = system: LINE-1 methylation in KG1a cells; experiment: LINE-1 methylation by pyrosequencing in KG1a cells; format: cell-based, human; details: 500 nmol/L, untreated 89.1%
[8] = system: AZA-resistant HL60 (HL60R) cells; experiment: AZA-resistant HL60; format: cell-based, human; details: in vitro; similar extent as DAC, more effectively than AZA
[9] = system: LINE-1 methylation in THP-1 cells; experiment: LINE-1 methylation by pyrosequencing in THP-1 cells; format: cell-based, human; details: 500 nmol/L, untreated 69.0%
[10] = system: LINE-1 methylation in Kasumi-1 cells; experiment: LINE-1 methylation by pyrosequencing in Kasumi-1 cells; format: cell-based, human; details: 500 nmol/L, untreated 90.7%
SKM1 cells = experiment: SKM1 xenograft mouse model; format: in vivo, BALB/c Rag-2/JAK3 double-deficient (BRJ) mice; details: twice weekly from day 7 posttransplantation
MDS and AML cells [11] = experiment: Cell proliferation; format: cell-based, human; details: dose-dependent
Method in brief: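 Growth of MDS and AML cell lines was measured by CCK-8 assay after 72 hours of treatment across a dose range. IC50 was derived by nonlinear regression of the dose–response curves.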

MDS and AML cells [12] = experiment: Apoptosis of MDS and AML cells; format: cell-based, human
[13] = system: LINE-1 methylation in HL60 cells; experiment: LINE-1 methylation by pyrosequencing in HL60 cells; format: cell-based, human; details: 500 nmol/L, untreated 83.7
DNMT1 = experiment: Western blot of DNMT1 in MDS and AML cell lines; format: cell-based, human; details: 100 or 500 nmol/L; MDS-L, SKM1, HL60, THP-1
MDS-L cells = experiment: Flow cytometry of differentiation markers CD11b and HLA-DR; format: cell-based, human
[14] = DAC 1.0 mg/kg or OR21 2.7 mg/kg twice weekly from day 5, vehicle 44 days
[15] = DAC 1.0 mg/kg or OR21 2.7 mg/kg twice weekly from day 5
[16] = higher dose: DAC 2.0 mg/kg or OR21 5.4 mg/kg, vehicle 48 days

| Structure (SMILES) | LINE-1 methylation levels, effect of treatment [1] | LINE-1 methylation level [1] | LINE-1 methylation level [2] | anemia (hematopoietic toxicity) [3] | survival on long-term administration [3] | half-life [4] | median overall survival (HL60 cells; [14]) | LINE-1 methylation in bone marrow cells (HL60 cells) | hemoglobin levels (HL60 cells) | human CD45-positive cells in PB (HL60 cells; [15]) | median overall survival (HL60 cells; [16]) | CD11b-positive cells in PB (HL60 cells) | other results |
| --- | --- | --- | --- | --- | --- | --- | --- | --- | --- | --- | --- | --- | --- |
| Nc1ncn([C@@H]2O[C@H](CO)[C@@H](O)[C@H]2O)c(=O)n1 [AZA, azacitidine] | did not decrease | 88.8% | 72.1% | – | – | – | – | – | – | – | – | – | – |
| Nc1ncn([C@H]2C[C@H](O)[C@@H](CO)O2)c(=O)n1 [DAC, decitabine, reference compound] | – | 75.2% | 58.4% and 66.9% | severe anemia | died within 80 days | ~20 h | 46.5 days | 56.3% | 15.6 g/dL and 15.6 (±1.22) g/dL | 1.67% | 32 days | 75.7% | anemia ([3]; low dose: DAC 1.25 mg/kg or OR21 3.7 mg/kg): more likely than OR21-treated mice to develop anemia; toxicity (HL60R cells): severe toxicity; peak plasma concentration of DAC ([5]; administration of 0.88 μmol/L/kg DAC (calculated as an AUC equivalent to that of released DAC)): 0.64 µmol/L; AUC ([6]; 10.9 μmol/kg (1.67 mg/kg) intravenous): 0.49 (±0.17) μmol/L/hour; enteric bioavailability ([6]; higher dose): did not result in enteric bioavailability |
| CC[Si](CC)(CC)OC[C@H]1O[C@@H](n2cnc(N)nc2=O)C[C@@H]1O [OR21, 5′-O-triethylsilyl-2′-deoxy-5-azacytidine] | significantly decreased | 74.2% | 66.9% | developed anemia by day 29, but recovered by day 57 | all were still alive after 80 days | 20 h | 49 days | 63.0% | 17.1 g/dL and 17.1(±0.31) g/dL | 0.75% | 57 days | 65.5% | LINE-1 methylation level [7]: 82.4%; growth of HL60R cells [8]: inhibited growth; LINE-1 methylation level [9]: 64.6%; survival (HL60R cells; P = 0.0188): significantly prolonged survival; AUC of released DAC ([5]; intraperitoneal 1.59 μmol/L/kg OR21): 0.38 µmol/L/h; peak plasma concentration of DAC ([5]; intraperitoneal administration of 1.59 μmol/L/kg OR21): 0.43 µmol/L; LINE-1 methylation level [10]: 78.6%; human CD45-positive cells in peripheral blood (SKM1 cells; day 28, vehicle 6.40%): 0.31%; median overall survival (SKM1 cells; vehicle 29 days): > 53 days; cell growth (MDS and AML cells [11]): inhibited growth; AUC ([6]; 10.9 μmol/kg (3.75 mg/kg) duodenal administration): 0.25 (±0.14) μmol/L/hour; AUC ([6]; 9.0 mg/kg (26.3 μmol/kg) duodenal administration): 0.45 ± 0.23 µmol/L/h; apoptosis (MDS and AML cells [12]; MDS and AML cells, dose-dependent): induced apoptosis; apoptosis of primary cells (MDS and AML cells [12]; primary MDS and AML cells): induced apoptosis of primary MDS and AML cells; LINE-1 methylation level [13]: 76.0%; DNMT1 levels versus untreated cells (DNMT1): markedly lower; expression of CD11b (MDS-L cells): upregulated; expression of HLA-DR (MDS-L cells): downregulated |

Reference: paper PMC9398096 (Molecular Cancer Therapeutics, 2021)
